In ChEMBL document CHEMBL2016570, “Synthesis, biological evaluation, and molecular docking studies of 1,3,4-thiadiazol-2-amide derivatives as novel anticancer agents” (Bioorg Med Chem, 2012):
The source made the active and inactive calls. The rule behind the calls is not given here.

Tests used:
[1] = Inhibition of bovine brain FAK after 20 mins by turbidimetry; parameters: species or system Bos taurus
B16-F10 = test: Antiproliferative activity against mouse B16F10 cells after 48 hrs by MTT assay; type: functional, cell-based; details: B16-F10, 48 h
MCF7 = test: Antiproliferative activity against human MCF7 cells after 48 hrs by MTT assay; type: functional, cell-based; details: MCF7, 48 h
Method in brief: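 MCF-7 cells were grown to log phase in RPMI 1640 with 10% FBS, diluted to 2 × 10⁴ cells/mL and seeded, then held 24 h at 37 °C, 5% CO₂. Compounds at pre-set concentrations went into six wells, with staurosporine as positive reference, for 48 h. MTT in PBS (2.5 mg/mL) was added, incubation ran overnight at 37 °C, and OD was read at 570 nm. Triplicate wells per concentration; assay run ≥3 times.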

[2] = molecular target: Focal adhesion kinase 1 (Homo sapiens) (UniProt Q05397); test: Inhibition of FAK in human MCF7 cells at 2 to 8 uM by Western blot analysis; type: cell-based
Method in brief: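 After treatment, cells were PBS-washed and lysed in Tris/NaCl/PMSF/Na₃VO₄/NP-40/glycerol buffer with phosphatase and protease inhibitors, then spun at 12,000g for 5 min. Protein was measured by BCA, resolved on 10% SDS–PAGE and transferred to PVDF. Membranes were blocked in 5% nonfat milk for 2 h at room temperature, probed with primary antibodies overnight at 4 °C, then HRP secondary. Representative of three independent experiments.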

Sequence of Focal adhesion kinase 1 (Homo sapiens) (Q05397 2-1052 limits assumed): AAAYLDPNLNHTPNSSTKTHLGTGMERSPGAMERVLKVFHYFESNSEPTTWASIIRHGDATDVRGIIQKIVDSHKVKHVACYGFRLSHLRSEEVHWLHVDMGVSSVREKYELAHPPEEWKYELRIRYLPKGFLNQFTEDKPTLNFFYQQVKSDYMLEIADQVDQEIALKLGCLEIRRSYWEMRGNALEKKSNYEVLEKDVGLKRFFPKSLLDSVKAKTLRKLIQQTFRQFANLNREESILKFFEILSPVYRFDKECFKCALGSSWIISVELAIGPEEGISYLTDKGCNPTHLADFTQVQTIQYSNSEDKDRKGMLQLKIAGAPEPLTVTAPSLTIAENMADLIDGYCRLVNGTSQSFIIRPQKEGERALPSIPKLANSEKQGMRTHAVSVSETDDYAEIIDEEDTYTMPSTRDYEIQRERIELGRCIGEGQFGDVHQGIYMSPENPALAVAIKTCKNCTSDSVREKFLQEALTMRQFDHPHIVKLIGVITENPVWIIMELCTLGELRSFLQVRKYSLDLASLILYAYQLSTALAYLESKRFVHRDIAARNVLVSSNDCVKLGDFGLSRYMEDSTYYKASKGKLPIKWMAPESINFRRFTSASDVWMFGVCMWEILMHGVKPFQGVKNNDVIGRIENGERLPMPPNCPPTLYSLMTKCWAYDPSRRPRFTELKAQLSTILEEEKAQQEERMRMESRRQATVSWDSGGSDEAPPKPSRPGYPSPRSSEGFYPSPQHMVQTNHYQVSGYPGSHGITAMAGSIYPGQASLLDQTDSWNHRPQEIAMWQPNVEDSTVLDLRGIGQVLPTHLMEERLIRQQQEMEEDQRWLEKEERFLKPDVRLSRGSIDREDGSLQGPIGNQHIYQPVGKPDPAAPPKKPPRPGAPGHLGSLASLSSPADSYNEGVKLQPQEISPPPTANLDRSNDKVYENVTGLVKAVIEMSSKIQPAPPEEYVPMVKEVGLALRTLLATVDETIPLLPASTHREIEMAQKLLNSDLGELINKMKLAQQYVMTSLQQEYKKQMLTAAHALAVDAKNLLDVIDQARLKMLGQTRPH

## Cc1ccc(-c2nnc(NC(=O)c3ccccc3O)s2)cc1
[1]
  IC50: 8.54 µM
B16-F10
  IC50: 1.97 µM
MCF7
  IC50: 2.36 µM

## COc1ccc(-c2nnc(NC(=O)c3ccccc3O)s2)cc1
[1]
  IC50: 7.47 µM
B16-F10
  IC50: 1.39 µM
MCF7
  IC50: 2.17 µM

## Cc1ccc(C(=O)Nc2nnc(-c3ccccc3)s2)cc1
[1]
  IC50: 9.84 µM
B16-F10
  IC50: 2.76 µM
MCF7
  IC50: 3.28 µM

## O=C(Nc1nnc(-c2ccc(F)cc2)s1)c1ccccc1
[1]
  IC50: 15.5 µM
B16-F10
  IC50: 4.75 µM
MCF7
  IC50: 5.35 µM

## O=C(Nc1nnc(-c2ccccc2)s1)c1cc(Cl)ccc1O
[1]
  IC50: 6.89 µM
B16-F10
  IC50: 1.14 µM
MCF7
  IC50: 1.12 µM

## O=C(Nc1nnc(-c2ccc(Cl)cc2)s1)c1ccccc1
[1]
  IC50: 12.7 µM
B16-F10
  IC50: 4.06 µM
MCF7
  IC50: 4.85 µM

## COc1ccc(-c2nnc(NC(=O)c3cccnc3)s2)cc1
[1]
  IC50: 9.75 µM
B16-F10
  IC50: 2.36 µM
MCF7
  IC50: 2.99 µM

## O=C(Nc1nnc(-c2ccc(Cl)cc2)s1)c1cc(Cl)ccc1O
[1]
  IC50: 5.32 µM
B16-F10
  IC50: 0.31 µM
[2]
  inhibition: Active
MCF7
  IC50: 0.45 µM

## O=C(Cc1ccccc1)Nc1nnc(-c2ccc(Br)cc2)s1
[1]
  IC50: 21.5 µM
B16-F10
  IC50: 9.06 µM
MCF7
  IC50: 7.52 µM

## O=C(Nc1nnc(-c2ccc(F)cc2)s1)c1ccccc1O
[1]
  IC50: 7.02 µM
B16-F10
  IC50: 1.16 µM
MCF7
  IC50: 1.21 µM

## O=C(Nc1nnc(-c2ccc(F)cc2)s1)c1cc(Cl)ccc1O
[1]
  IC50: 6.13 µM
B16-F10
  IC50: 0.68 µM
MCF7
  IC50: 0.75 µM

## O=C(Cc1ccccc1)Nc1nnc(-c2ccc(Cl)cc2)s1
[1]
  IC50: 19.7 µM
B16-F10
  IC50: 8.23 µM
MCF7
  IC50: 6.47 µM

## COc1ccc(C(=O)Nc2nnc(-c3ccccc3)s2)cc1
[1]
  IC50: 7.89 µM
B16-F10
  IC50: 1.75 µM
MCF7
  IC50: 1.83 µM

## Cc1ccc(-c2nnc(NC(=O)c3cccnc3)s2)cc1
[1]
  IC50: 12.4 µM
B16-F10
  IC50: 3.88 µM
MCF7
  IC50: 4.52 µM

## O=C(Nc1nnc(-c2ccccc2)s1)c1cccnc1
[1]
  IC50: 18.6 µM
B16-F10
  IC50: 6.18 µM
MCF7
  IC50: 8.22 µM

## O=C(Nc1nnc(-c2ccccc2)s1)c1ccccc1
[1]
  IC50: 16.2 µM
B16-F10
  IC50: 5.15 µM
MCF7
  IC50: 5.87 µM

## O=C(Nc1nnc(-c2ccccc2)s1)c1ccc(Cl)cc1
[1]
  IC50: 11.9 µM
B16-F10
  IC50: 4.65 µM
MCF7
  IC50: 4.49 µM

## Cc1ccc(-c2nnc(NC(=O)c3ccccc3)s2)cc1
[1]
  IC50: 11.7 µM
B16-F10
  IC50: 3.52 µM
MCF7
  IC50: 3.57 µM

## O=C(Nc1nnc(-c2ccccc2)s1)c1ccc(F)cc1
[1]
  IC50: 14 µM
B16-F10
  IC50: 4.36 µM
MCF7
  IC50: 4.85 µM

## CN[C@@H]1C[C@H]2O[C@@](C)([C@@H]1OC)n1c3ccccc3c3c4c(c5c6ccccc6n2c5c31)C(=O)NC4 [STAUROSPORINE]
MCF7
  IC50: 3.07 µM

## O=C(Nc1nnc(-c2ccc(F)cc2)s1)c1cc(Br)ccc1O
[1]
  IC50: 6.41 µM
B16-F10
  IC50: 1.02 µM
MCF7
  IC50: 0.86 µM

## COc1ccc(-c2nnc(NC(=O)c3ccccc3)s2)cc1
[1]
  IC50: 7.71 µM
B16-F10
  IC50: 1.58 µM
MCF7
  IC50: 1.55 µM

## O=C(Nc1nnc(-c2ccccc2)s1)c1cc(Br)ccc1O
[1]
  IC50: 7.25 µM
B16-F10
  IC50: 1.28 µM
MCF7
  IC50: 1.28 µM

## O=C(Nc1nnc(-c2ccc(Cl)cc2)s1)c1ccccc1O
[1]
  IC50: 6.79 µM
B16-F10
  IC50: 1.15 µM
MCF7
  IC50: 1.02 µM

## O=C(Nc1nnc(-c2ccc(Cl)cc2)s1)c1cc(Br)ccc1O
[1]
  IC50: 5.85 µM
B16-F10
  IC50: 0.56 µM
MCF7
  IC50: 0.67 µM

## O=C(Nc1nnc(-c2ccccc2)s1)c1ccccc1O
[1]
  IC50: 9.36 µM
B16-F10
  IC50: 2.02 µM
MCF7
  IC50: 2.76 µM
